Values joined by “and” are separate entries in the source; they are usually repeats but may differ in a detail not shown here. Identical values can stand only once.
Experiments:
Format in all cases: toxicity, cell-based
U2OS = assay: Multiplex assay against U2OS; conditions: human, number of replicates 2
In short: (§1)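 Cells stained live at seeding with Hoechst33342, BioTracker Green Microtubule Cytoskeleton Dye, MitoTracker Red and Annexin V Alexa Fluor 680 were imaged on a CQ1 microscope at 37°C and 5% CO2 after compound addition. Their classification by CellPathfinder machine-learning gating ran from Hoechst high-intensity objects versus normal cells, to healthy, pyknosed or fragmented nuclei among normal cells, to mitotic or apoptotic among pyknosed cells. Tubulin, mitochondrial-mass and membrane-permeability phenotypes are per cents of healthy-nucleus cells.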

Fibroblast = assay: Multiplex assay against human fibroblast; conditions: number of replicates 2; in short: as §1
HEK-293T = assay: Multiplex assay against HEK293T; conditions: human, number of replicates 2; in short: as §1
[1] = 12 h, 1 µM, compound concentration 1 uM
[2] = 12 h, 10 µM, compound concentration 10 uM
[3] = 24 h, 1 µM, compound concentration 1 uM
[4] = 24 h, 10 µM, compound concentration 10 uM
[5] = 48 h, 1 µM, compound concentration 1 uM
[6] = 48 h, 10 µM, compound concentration 10 uM

CNC(=O)c1c(F)cccc1Nc1nc(Nc2cc3c(cc2OC)CCN3C(=O)CN(C)C)nc2[nH]ccc12
Population Apoptotic (%) (U2OS; [1]): 57% and 62% | Population Healthy Nuclei (%) (U2OS; [1]): 60% and 80% | Population Hoechst High Intensity Objects (%) (U2OS; [1]): 0% | Population Membrane Permeable-Phenotype (%) (U2OS; [1]): 0% and 7% | Population Mitochondria Different-Phenotype (%) (U2OS; [1]): 0% and 8% | Population Mitotic Cells (%) (U2OS; [1]): 42% and 37% | Population Normal (%) (U2OS; [1]): 100% | Population Pyknosed Nuclei (%) (U2OS; [1]): 13% and 15% | Population Tubulin-Different-Phenotype (%) (U2OS; [1]): 80% and 46% | Population Apoptotic (%) (U2OS; [2]): 46% and 60% | Population Healthy Nuclei (%) (U2OS; [2]): 33% and 35% | Population Hoechst High Intensity Objects (%) (U2OS; [2]): 0% and 2% | Population Mitotic Cells (%) (U2OS; [2]): 53% and 39% | Population Normal (%) (U2OS; [2]): 100% and 97% | Population Tubulin-Different-Phenotype (%) (U2OS; [2]): 57% and 75% | Total Cell Count (U2OS; [2]): 815 and 281 | Population Apoptotic (%) (U2OS; [3]): 46% and 59% | Population Healthy Nuclei (%) (U2OS; [3]): 55% and 80% | Population Hoechst High Intensity Objects (%) (U2OS; [3]): 0% | Population Membrane Permeable-Phenotype (%) (U2OS; [3]): 0% and 3% | Population Mitochondria Different-Phenotype (%) (U2OS; [3]): 0% and 7% | Population Mitotic Cells (%) (U2OS; [3]): 53% and 40% | Population Normal (%) (U2OS; [3]): 100% | Population Pyknosed Nuclei (%) (U2OS; [3]): 25% and 15% | Population Tubulin-Different-Phenotype (%) (U2OS; [3]): 87% and 50% | Population Apoptotic (%) (U2OS; [4]): 72% and 83% | Population Healthy Nuclei (%) (U2OS; [4]): 32% and 23% | Population Hoechst High Intensity Objects (%) (U2OS; [4]): 0% and 1% | Population Mitotic Cells (%) (U2OS; [4]): 27% and 16% | Population Normal (%) (U2OS; [4]): 100% and 98% | Population Tubulin-Different-Phenotype (%) (U2OS; [4]): 62% and 78% | Population Apoptotic (%) (U2OS; [5]): 72% and 78% | Population Healthy Nuclei (%) (U2OS; [5]): 61% and 82% | Population Hoechst High Intensity Objects (%) (U2OS; [5]): 1% and 0% | Population Membrane Permeable-Phenotype (%) (U2OS; [5]): 2% and 4% | Population Mitochondria Different-Phenotype (%) (U2OS; [5]): 2% and 5% | Population Mitotic Cells (%) (U2OS; [5]): 27% and 22% | Population Normal (%) (U2OS; [5]): 98% and 100% | Population Pyknosed Nuclei (%) (U2OS; [5]): 23% and 14% | Population Tubulin-Different-Phenotype (%) (U2OS; [5]): 91% and 62% | Population Apoptotic (%) (U2OS; [6]): 95% and 94% | Population Hoechst High Intensity Objects (%) (U2OS; [6]): 0% and 1% | Population Mitotic Cells (%) (U2OS; [6]): 4% and 5% | Population Normal (%) (U2OS; [6]): 100% and 98% | Population Tubulin-Different-Phenotype (%) (U2OS; [6]): 64% and 80% | Population Apoptotic (%) (Fibroblast; [1]): 26% and 33% | Population Fragmented Nuclei (%) (Fibroblast; [1]): 9% and 14% | Population Healthy Nuclei (%) (Fibroblast; [1]): 66% and 70% | Population Hoechst High Intensity Objects (%) (Fibroblast; [1]): 0% | Population Membrane Permeable-Phenotype (%) (Fibroblast; [1]): 6% and 2% | Population Mitochondria Different-Phenotype (%) (Fibroblast; [1]): 0% and 3% | Population Mitotic Cells (%) (Fibroblast; [1]): 73% and 66% | Population Normal (%) (Fibroblast; [1]): 100% and 99% | Population Pyknosed Nuclei (%) (Fibroblast; [1]): 24% and 14% | Population Tubulin-Different-Phenotype (%) (Fibroblast; [1]): 7% and 20% | Total Cell Count (Fibroblast; [1]): 166 and 190 | Population Apoptotic (%) (Fibroblast; [2]): 61% and 48% | Population Fragmented Nuclei (%) (Fibroblast; [2]): 11% and 13% | Population Healthy Nuclei (%) (Fibroblast; [2]): 16% and 26% | Population Hoechst High Intensity Objects (%) (Fibroblast; [2]): 0% | Population Membrane Permeable-Phenotype (%) (Fibroblast; [2]): 34% and 21% | Population Mitochondria Different-Phenotype (%) (Fibroblast; [2]): 3% | Population Mitotic Cells (%) (Fibroblast; [2]): 38% and 51% | Population Normal (%) (Fibroblast; [2]): 100% | Population Pyknosed Nuclei (%) (Fibroblast; [2]): 72% and 59% | Population Tubulin-Different-Phenotype (%) (Fibroblast; [2]): 80% and 51% | Total Cell Count (Fibroblast; [2]): 162 and 196 | Population Apoptotic (%) (Fibroblast; [3]): 27% and 47% | Population Fragmented Nuclei (%) (Fibroblast; [3]): 11% and 9% | Population Healthy Nuclei (%) (Fibroblast; [3]): 67% and 80% | Population Hoechst High Intensity Objects (%) (Fibroblast; [3]): 0% | Population Membrane Permeable-Phenotype (%) (Fibroblast; [3]): 2% and 1% | Population Mitochondria Different-Phenotype (%) (Fibroblast; [3]): 0% and 4% | Population Mitotic Cells (%) (Fibroblast; [3]): 72% and 52% | Population Normal (%) (Fibroblast; [3]): 100% and 99% | Population Pyknosed Nuclei (%) (Fibroblast; [3]): 20% and 10% | Total Cell Count (Fibroblast; [3]): 159 and 167 | Population Apoptotic (%) (Fibroblast; [4]): 70% and 79% | Population Fragmented Nuclei (%) (Fibroblast; [4]): 16% and 11% | Population Healthy Nuclei (%) (Fibroblast; [4]): 18% and 17% | Population Hoechst High Intensity Objects (%) (Fibroblast; [4]): 1% and 0% | Population Membrane Permeable-Phenotype (%) (Fibroblast; [4]): 72% and 73% | Population Mitochondria Different-Phenotype (%) (Fibroblast; [4]): 6% and 7% | Population Mitotic Cells (%) (Fibroblast; [4]): 29% and 20% | Population Normal (%) (Fibroblast; [4]): 98% and 99% | Population Pyknosed Nuclei (%) (Fibroblast; [4]): 64% and 71% | Population Tubulin-Different-Phenotype (%) (Fibroblast; [4]): 75% and 65% | Total Cell Count (Fibroblast; [4]): 159 and 152 | Population Apoptotic (%) (Fibroblast; [5]): 58% and 81% | Population Fragmented Nuclei (%) (Fibroblast; [5]): 13% and 15% | Population Healthy Nuclei (%) (Fibroblast; [5]): 73% and 76% | Population Hoechst High Intensity Objects (%) (Fibroblast; [5]): 0% | Population Membrane Permeable-Phenotype (%) (Fibroblast; [5]): 2% and 1% | Population Mitochondria Different-Phenotype (%) (Fibroblast; [5]): 0% | Population Mitotic Cells (%) (Fibroblast; [5]): 41% and 18% | Population Normal (%) (Fibroblast; [5]): 100% | Population Pyknosed Nuclei (%) (Fibroblast; [5]): 13% and 8% | Population Tubulin-Different-Phenotype (%) (Fibroblast; [5]): 3% and 5% | Total Cell Count (Fibroblast; [5]): 178 and 200 | Population Apoptotic (%) (Fibroblast; [6]): 90% and 93% | Population Fragmented Nuclei (%) (Fibroblast; [6]): 37% and 31% | Population Healthy Nuclei (%) (Fibroblast; [6]): 20% and 24% | Population Hoechst High Intensity Objects (%) (Fibroblast; [6]): 0% | Population Membrane Permeable-Phenotype (%) (Fibroblast; [6]): 75% and 48% | Population Mitochondria Different-Phenotype (%) (Fibroblast; [6]): 3% and 0% | Population Mitotic Cells (%) (Fibroblast; [6]): 9% and 6% | Population Normal (%) (Fibroblast; [6]): 100% and 99% | Population Pyknosed Nuclei (%) (Fibroblast; [6]): 41% and 43% | Population Tubulin-Different-Phenotype (%) (Fibroblast; [6]): 62% and 57% | Total Cell Count (Fibroblast; [6]): 158 and 145 | Population Apoptotic (%) (HEK-293T; [1]): 62% and 55% | Population Fragmented Nuclei (%) (HEK-293T; [1]): 4% and 2% | Population Healthy Nuclei (%) (HEK-293T; [1]): 82% and 86% | Population Hoechst High Intensity Objects (%) (HEK-293T; [1]): 12% | Population Membrane Permeable-Phenotype (%) (HEK-293T; [1]): 1% and 0% | Population Mitochondria Different-Phenotype (%) (HEK-293T; [1]): 46% and 51% | Population Mitotic Cells (%) (HEK-293T; [1]): 37% and 44% | Population Normal (%) (HEK-293T; [1]): 87% | Population Pyknosed Nuclei (%) (HEK-293T; [1]): 13% and 10% | Population Tubulin-Different-Phenotype (%) (HEK-293T; [1]): 81% and 83% | Total Cell Count (HEK-293T; [1]): 326 and 308 | Population Apoptotic (%) (HEK-293T; [2]): 45% and 56% | Population Fragmented Nuclei (%) (HEK-293T; [2]): 7% | Population Healthy Nuclei (%) (HEK-293T; [2]): 75% and 73% | Population Hoechst High Intensity Objects (%) (HEK-293T; [2]): 44% and 47% | Population Membrane Permeable-Phenotype (%) (HEK-293T; [2]): 4% and 2% | Population Mitochondria Different-Phenotype (%) (HEK-293T; [2]): 66% and 59% | Population Mitotic Cells (%) (HEK-293T; [2]): 54% and 44% | Population Normal (%) (HEK-293T; [2]): 55% and 52% | Population Pyknosed Nuclei (%) (HEK-293T; [2]): 17% and 19% | Population Tubulin-Different-Phenotype (%) (HEK-293T; [2]): 94% and 93% | Total Cell Count (HEK-293T; [2]): 246 and 244 | Population Apoptotic (%) (HEK-293T; [3]): 40% and 83% | Population Fragmented Nuclei (%) (HEK-293T; [3]): 9% and 7% | Population Healthy Nuclei (%) (HEK-293T; [3]): 84% and 88% | Population Hoechst High Intensity Objects (%) (HEK-293T; [3]): 12% and 9% | Population Membrane Permeable-Phenotype (%) (HEK-293T; [3]): 0% | Population Mitochondria Different-Phenotype (%) (HEK-293T; [3]): 34% and 30% | Population Normal (%) (HEK-293T; [3]): 87% and 90% | Population Pyknosed Nuclei (%) (HEK-293T; [3]): 5% and 4% | Population Tubulin-Different-Phenotype (%) (HEK-293T; [3]): 81% and 79% | Total Cell Count (HEK-293T; [3]): 390 and 332 | Population Apoptotic (%) (HEK-293T; [4]): 37% and 38% | Population Fragmented Nuclei (%) (HEK-293T; [4]): 6% | Population Healthy Nuclei (%) (HEK-293T; [4]): 79% and 80% | Population Hoechst High Intensity Objects (%) (HEK-293T; [4]): 37% and 45% | Population Membrane Permeable-Phenotype (%) (HEK-293T; [4]): 8% and 4% | Population Mitochondria Different-Phenotype (%) (HEK-293T; [4]): 45% and 40% | Population Mitotic Cells (%) (HEK-293T; [4]): 62% and 61% | Population Normal (%) (HEK-293T; [4]): 62% and 54% | Population Pyknosed Nuclei (%) (HEK-293T; [4]): 14% and 12% | Population Tubulin-Different-Phenotype (%) (HEK-293T; [4]): 93% and 94% | Total Cell Count (HEK-293T; [4]): 266 and 259 | Population Apoptotic (%) (HEK-293T; [5]): 25% and 66% | Population Fragmented Nuclei (%) (HEK-293T; [5]): 16% and 11% | Population Healthy Nuclei (%) (HEK-293T; [5]): 80% and 86% | Population Hoechst High Intensity Objects (%) (HEK-293T; [5]): 21% and 30% | Population Membrane Permeable-Phenotype (%) (HEK-293T; [5]): 1% | Population Mitochondria Different-Phenotype (%) (HEK-293T; [5]): 4% and 8% | Population Mitotic Cells (%) (HEK-293T; [5]): 75% and 33% | Population Normal (%) (HEK-293T; [5]): 78% and 69% | Population Pyknosed Nuclei (%) (HEK-293T; [5]): 2% and 1% | Population Tubulin-Different-Phenotype (%) (HEK-293T; [5]): 63% and 69% | Total Cell Count (HEK-293T; [5]): 741 and 531 | Population Apoptotic (%) (HEK-293T; [6]): 57% and 71% | Population Fragmented Nuclei (%) (HEK-293T; [6]): 9% | Population Healthy Nuclei (%) (HEK-293T; [6]): 80% and 77% | Population Hoechst High Intensity Objects (%) (HEK-293T; [6]): 29% and 35% | Population Membrane Permeable-Phenotype (%) (HEK-293T; [6]): 5% and 7% | Population Mitochondria Different-Phenotype (%) (HEK-293T; [6]): 18% and 11% | Population Mitotic Cells (%) (HEK-293T; [6]): 42% and 28% | Population Normal (%) (HEK-293T; [6]): 70% and 64% | Population Pyknosed Nuclei (%) (HEK-293T; [6]): 9% and 13% | Population Tubulin-Different-Phenotype (%) (HEK-293T; [6]): 87% | Total Cell Count (HEK-293T; [6]): 402 and 414
